In brackets after ≈: the same amount, converted by molar mass. Activity calls are given as the source filed them. The rule behind the calls is not given here.
Legend:
Enterobacter sp. = test: Antibacterial activity against Enterobacter sp. J 14365/ 08 after 24 to 48 hrs by broth microdilution method; type: functional, organism-based
Klebsiella pneumoniae [1] = test: Antibacterial activity against Klebsiella pneumoniae D11750/08 after 24 to 48 hrs by broth microdilution method; type: functional, organism-based
Lichtheimia corymbifera [2] = test: Antifungal activity against Absidia corymbifera 272 after 24 hrs by broth microdilution method; type: functional; conditions: Lichtheimia corymbifera, 272, 24 h
Outline: (§1)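 Broth microdilution. Compounds in DMSO were diluted twofold in RPMI 1640 with glutamine, buffered to pH 7.0 with MOPS. Final DMSO was at most 2.5% (v/v). Plates were incubated statically, in the dark and humid, at 35 °C and read at 24 and 48 h.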

Nakaseomyces glabratus [3] = test: Antifungal activity against Candida glabrata 20/I after 48 hrs by broth microdilution method; type: functional; outline: as §1
Pichia kudriavzevii [4] = test: Antifungal activity against Candida krusei E28 after 48 hrs by broth microdilution method; type: functional; conditions: E28, 48 h; outline: as §1
Mycobacterium kansasii = test: Antimycobacterial activity against Mycobacterium kansasii CNCTC My 235/80 after 6 days by microdilution method; type: functional; conditions: CNCTC My 235/80, 144 h
Outline: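 Compounds were dissolved in DMSO and diluted in Šula's semisynthetic medium at pH 5.5, at final concentrations of 200 to 3.125 μg/mL in twofold steps; DMSO stayed ≤1% v/v. The strain was added as a suspension in isotonic saline and incubated at 37 °C. Growth was read visually after 6 days; MIC is the lowest concentration that inhibited growth. Pyrazinamide served as standard.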

Trichosporon beigelii [5] = test: Antifungal activity against Trichosporon beigelii 1188 after 24 hrs by broth microdilution method; type: functional; conditions: Trichosporon beigelii, 1188, 24 h; outline: as §1
[6] = tested on: Trichophyton mentagrophytes; test: Antifungal activity against Trichophyton mentagrophytes 445 after 120 hrs by broth microdilution method; type: functional; conditions: Trichophyton mentagrophytes, 445, 120 h
Outline: (§2)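 Trichophyton mentagrophytes was tested by twofold broth microdilution in MOPS-buffered RPMI 1640 with glutamine, pH 7.0, with final DMSO at most 2.5% (v/v). Incubation was static, dark and humid at 35 °C, and plates were read at 72 and 120 h.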

Candida albicans [7] = test: Antifungal activity against Candida albicans ATCC 44859 after 48 hrs by broth microdilution method; type: functional; conditions: ATCC 44859, 48 h; outline: as §1
Lichtheimia corymbifera [8] = test: Antifungal activity against Absidia corymbifera 272 after 48 hrs by broth microdilution method; type: functional; conditions: Lichtheimia corymbifera, 272, 48 h; outline: as §1
Aspergillus fumigatus [9] = test: Antifungal activity against Aspergillus fumigatus 231 after 48 hrs by broth microdilution method; type: functional; conditions: Aspergillus fumigatus, 231, 48 h; outline: as §1
Pseudomonas aeruginosa = test: Antibacterial activity against Pseudomonas aeruginosa CCM 1961 after 24 to 48 hrs by broth microdilution method; type: functional, organism-based
Outline: (§3)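 Strains subcultured on Mueller-Hinton agar at 35 °C and passaged onto MHA before testing. Inoculum suspended in sterile 0.85% saline and adjusted to 0.5 McFarland (1.5×10^8 CFU/mL). Compounds in DMSO (final ≤1% v/v) in Mueller-Hinton broth at pH 7.0, with medium and DMSO-alone controls. Static incubation at 35 °C; MIC taken as 95% growth inhibition versus control at 24 and 48 h.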

Nakaseomyces glabratus [10] = test: Antifungal activity against Candida glabrata 20/I after 24 hrs by broth microdilution method; type: functional; outline: as §1
Candida tropicalis [11] = test: Antifungal activity against Candida tropicalis 156 after 24 hrs by broth microdilution method; type: functional; conditions: Candida tropicalis, 156, 24 h; outline: as §1
Trichosporon beigelii [12] = test: Antifungal activity against Trichosporon beigelii 1188 after 48 hrs by broth microdilution method; type: functional; conditions: Trichosporon beigelii, 1188, 48 h; outline: as §1
Staphylococcus aureus [13] = test: Antibacterial activity against Staphylococcus aureus CCM 4516/08 after 24 to 48 hrs by broth microdilution method; type: functional, organism-based; outline: as §3
Mycobacterium avium [14] = test: Antimycobacterial activity against Mycobacterium avium CNCTC My 152/73 after 14 days by microdilution method; type: functional; conditions: CNCTC My 152/73, 336 h
Outline: (§4)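 Compounds in DMSO were diluted in Šula's semisynthetic medium, pH 5.5, to final 200–3.125 μg/mL, with DMSO at most 1% (v/v). Mycobacteria were added as a suspension in isotonic saline and grown at 37 °C. MIC was read visually after 14 days as the lowest concentration inhibiting growth.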

Staphylococcus aureus [15] = test: Antibacterial activity against methicillin-resistant Staphylococcus aureus H 5996/08 after 24 to 48 hrs by broth microdilution method; type: functional, organism-based
Outline: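 Strains were subcultured on Mueller-Hinton agar at 35 °C, and the inoculum was suspended in 0.85% saline to 0.5 McFarland (1.5×10^8 CFU/mL). Microdilution was done in Mueller-Hinton broth, pH 7.0, with final DMSO at most 1% (v/v). MIC, set at 95% growth inhibition versus control, was read after 24 and 48 h of static incubation at 35 °C.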

Candida tropicalis [16] = test: Antifungal activity against Candida tropicalis 156 after 48 hrs by broth microdilution method; type: functional; conditions: Candida tropicalis, 156, 48 h; outline: as §1
[17] = tested on: Staphylococcus epidermidis; test: Antibacterial activity against Staphylococcus epidermidis H 6966/08 after 24 to 48 hrs by broth microdilution method; type: functional, organism-based
Klebsiella pneumoniae [18] = test: Antibacterial activity against ESBL-positive Klebsiella pneumoniae J 14368/08 after 24 to 48 hrs by broth microdilution method; type: functional, organism-based
Escherichia coli = test: Antibacterial activity against Escherichia coli CCM 4517 after 24 to 48 hrs by broth microdilution method; type: functional, organism-based; outline: as §3
Pichia kudriavzevii [19] = test: Antifungal activity against Candida krusei E28 after 24 hrs by broth microdilution method; type: functional; conditions: E28, 24 h; outline: as §1
[20] = tested on: Trichophyton mentagrophytes; test: Antifungal activity against Trichophyton mentagrophytes 445 after 72 hrs by broth microdilution method; type: functional; conditions: Trichophyton mentagrophytes, 445, 72 h; outline: as §2
Candida albicans [21] = test: Antifungal activity against Candida albicans ATCC 44859 after 24 hrs by broth microdilution method; type: functional; conditions: ATCC 44859, 24 h; outline: as §1
[22] = tested on: Mycobacterium tuberculosis; test: Antimycobacterial activity against Mycobacterium tuberculosis H37Rv CNCTC My 331/88 after 14 days by microdilution method; type: functional; conditions: H37Rv CNCTC My 331/88, 336 h; outline: as §4
Aspergillus fumigatus [23] = test: Antifungal activity against Aspergillus fumigatus 231 after 24 hrs by broth microdilution method; type: functional; conditions: Aspergillus fumigatus, 231, 24 h; outline: as §1
Mycobacterium avium [24] = test: Antimycobacterial activity against Mycobacterium avium CNCTC My 80/72 after 14 days by microdilution method; type: functional; conditions: CNCTC My 80/72, 336 h; outline: as §4

CCCCCNc1nc(C(N)=O)cnc1C#N
Activity (Enterobacter sp.): inactive | Activity (Klebsiella pneumoniae [1]): inactive | MIC (Lichtheimia corymbifera [2]): 125 µM (≈ 29.2 µg/mL) | MIC (Nakaseomyces glabratus [3]): > 250 µM | MIC (Pichia kudriavzevii [4]): 250 µM (≈ 58.3 µg/mL) | MIC (Mycobacterium kansasii): > 200 µg/mL | MIC (Trichosporon beigelii [5]): > 250 µM | MIC [6]: > 250 µM | MIC (Candida albicans [7]): > 250 µM | MIC (Lichtheimia corymbifera [8]): > 250 µM | MIC (Aspergillus fumigatus [9]): > 250 µM | Activity (Pseudomonas aeruginosa): inactive | MIC (Nakaseomyces glabratus [10]): 250 µM (≈ 58.3 µg/mL) | MIC (Candida tropicalis [11]): > 250 µM | MIC (Trichosporon beigelii [12]): > 250 µM | Activity (Staphylococcus aureus [13]): inactive | MIC (Mycobacterium avium [14]): > 200 µg/mL | Activity (Staphylococcus aureus [15]): inactive | MIC (Candida tropicalis [16]): > 250 µM | Activity [17]: inactive | Activity (Klebsiella pneumoniae [18]): inactive | Activity (Escherichia coli): inactive | MIC (Pichia kudriavzevii [19]): 62.5 µM (≈ 14.6 µg/mL) | MIC [20]: > 250 µM | MIC (Candida albicans [21]): 250 µM (≈ 58.3 µg/mL) | MIC [22]: > 200 µg/mL | MIC (Aspergillus fumigatus [23]): 250 µM (≈ 58.3 µg/mL) | MIC (Mycobacterium avium [24]): > 200 µg/mL

N#Cc1ncc(C(N)=O)nc1Cl
Activity (Enterobacter sp.): inactive | Activity (Klebsiella pneumoniae [1]): inactive | MIC (Lichtheimia corymbifera [2]): 250 µM (≈ 45.6 µg/mL) | MIC (Nakaseomyces glabratus [3]): > 500 µM | MIC (Pichia kudriavzevii [4]): > 500 µM | MIC (Mycobacterium kansasii): 25 µg/mL (≈ 137 µM) | MIC (Trichosporon beigelii [5]): > 500 µM | MIC [6]: 62.5 µM (≈ 11.4 µg/mL) | MIC (Candida albicans [7]): 125 µM (≈ 22.8 µg/mL) | MIC (Lichtheimia corymbifera [8]): 250 µM (≈ 45.6 µg/mL) | MIC (Aspergillus fumigatus [9]): > 500 µM | Activity (Pseudomonas aeruginosa): inactive | MIC (Nakaseomyces glabratus [10]): > 500 µM | MIC (Candida tropicalis [11]): > 500 µM | MIC (Trichosporon beigelii [12]): > 500 µM | Activity (Staphylococcus aureus [13]): inactive | MIC (Mycobacterium avium [14]): 25 µg/mL (≈ 137 µM) | Activity (Staphylococcus aureus [15]): inactive | MIC (Candida tropicalis [16]): > 500 µM | Activity [17]: inactive | Activity (Klebsiella pneumoniae [18]): inactive | Activity (Escherichia coli): inactive | MIC (Pichia kudriavzevii [19]): > 500 µM | MIC [20]: 62.5 µM (≈ 11.4 µg/mL) | MIC (Candida albicans [21]): 125 µM (≈ 22.8 µg/mL) | MIC [22]: 25 µg/mL (≈ 137 µM) | MIC (Aspergillus fumigatus [23]): > 500 µM | MIC (Mycobacterium avium [24]): 25 µg/mL (≈ 137 µM)
